This is an account of results in ChEMBL document CHEMBL1137474, “Synthesis, DNA binding, and cytotoxicity studies of pyrrolo[2,1-c][1,4]benzodiazepine-anthraquinone conjugates” (Bioorg Med Chem, 2007).

As usually defined, the ΔTm is the shift of the melting midpoint relative to a reference. Usually IC50 stands for the concentration that gives 50% inhibition. The low end stands for greater potency, the high end for weaker potency.

One test concerns DNA. In words: Binding affinity for calf thymus DNA at 20 uM after 18 hrs by thermal denaturation assay. Type of test: nucleic-acid assay. Particulars: Bos taurus.
In the next test the test system is SiHa. In words: Cytotoxicity against human SiHa cells by sulforhodamine B assay. Type of test: functional, cell-based. A digest of the protocol: (§1)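 Cells in RPMI 1640 with 10% FBS and 2 mM L-glutamine, seeded at densities suited to doubling time, preincubated 24 h at 37 °C, 5% CO2. Drug added for a further 48 h. Fixed with cold TCA (final 10%) for 60 min at 4 °C, then SRB-stained. Bound dye eluted with 10 mM Tris base and read at 540 nm (690 nm reference). Growth taken relative to control wells. IC50 read from dose-response graphs. Triplicate wells, three repeat experiments.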
For orientation: The SRB assay estimates cell density from bound dye.

The next test deals with MCF7. The test can be described thus: Cytotoxicity against human MCF7 cells by sulforhodamine B assay. Type of test: functional, cell-based. An outline of the steps: as §1
The test system of the next test is PC-3. In words: Cytotoxicity against human PC3 cells by sulforhodamine B assay. It counts as functional, cell-based. An outline of the steps: as §1
For a further test, the system named is COLO 205. In words: Cytotoxicity against human Colo205 cells by sulforhodamine B assay. Type of test: functional, cell-based. A digest of the protocol: as §1
The subject of another test is A2780. In words: Cytotoxicity against human A2780 cells by sulforhodamine B assay. It counts as functional, cell-based. A digest of the protocol:
as §1

The next test deals with HOP-62. The test can be described thus: Cytotoxicity against human Hop62 cells by sulforhodamine B assay. It counts as functional, cell-based. An outline of the steps:
as §1

The subject of the next test is ZR-75-1. In words: Cytotoxicity against human ZR-75-1 cells by sulforhodamine B assay. Type of test: functional, cell-based. A digest of the protocol: as §1

Take `COc1cc2c(cc1OCCCCOc1ccc(OCCCCOc3cc4c(cc3OC)C(=O)N3CCC[C@H]3C=N4)c3c1C(=O)c1ccccc1C3=O)N=C[C@@H]1CCCN1C2=O`: in the test with DNA, the ΔTm worked out at 1.6 °C. Further, the IC50 is 9000 nM with SiHa; 9000 nM in the test on MCF7; 7000 nM with PC-3; 10000 nM in the test with COLO 205; 10000 nM with A2780.

With `COc1cc2c(cc1OCCCOc1ccc(OCCCOc3cc4c(cc3OC)C(=O)N3CCC[C@H]3C=N4)c3c1C(=O)c1ccccc1C3=O)N=C[C@@H]1CCCN1C2=O`, the ΔTm in the test with DNA is 17.9 °C. Further, the half-maximal inhibitory concentration (IC50) in the test on HOP-62 was less than 1000 nM; in the test on SiHa, 800 nM; with MCF7, 600 nM; in the test on ZR-75-1 it was 500 nM; in the test on PC-3 it was 600 nM; in the test with COLO 205 it was less than 1000 nM. For the same compound, the midpoint of inhibition with A2780, the IC50, lay at 600 nM.

Take `COc1cccc2c1C(=O)c1c(O)c3c(c(O)c1C2=O)C[C@@](O)(C(=O)CO)C[C@@H]3O[C@H]1C[C@H](N)[C@H](O)[C@H](C)O1` [DOXORUBICIN]: the 50% inhibitory concentration (IC50) with HOP-62 turned out to be 1000 nM; in the test on SiHa, 1500 nM; in the test with MCF7, 500 nM; in the test with ZR-75-1 it was 600 nM; in the test with PC-3 it was 500 nM; with COLO 205, 2000 nM. The 50% inhibitory concentration (IC50) with A2780 was 500 nM.

Turning to `COc1cc2c(cc1OCCCC(=O)Nc1cccc3c1C(=O)c1ccccc1C3=O)N=C[C@@H]1CCCN1C2=O`, the shift in melting temperature (ΔTm) in the test on DNA stood at 9.1 °C. Also, the IC50 amounted to 800 nM in the test on HOP-62; 1800 nM in the test on SiHa; 1400 nM in the test on MCF7; 500 nM in the test on ZR-75-1; 800 nM in the test on PC-3; 1800 nM in the test with COLO 205. In the test with A2780, this compound came in with a 50% inhibitory concentration (IC50) of 500 nM.

As for `COc1cc2c(cc1OCCCCC(=O)Nc1cccc3c1C(=O)c1ccccc1C3=O)N=C[C@@H]1CCCN1C2=O`, the ΔTm in the test on DNA was 5.2 °C. The IC50 in the test with HOP-62 is 1000 nM; with SiHa, 1200 nM; in the test with MCF7 it was 600 nM; in the test on ZR-75-1, 500 nM; in the test on PC-3 it was 800 nM; with COLO 205, less than 1000 nM. The IC50 in the test on A2780 stood at 500 nM.

Turning to `COc1cc2c(cc1OCCCCCOc1ccc(OCCCCCOc3cc4c(cc3OC)C(=O)N3CCC[C@H]3C=N4)c3c1C(=O)c1ccccc1C3=O)N=C[C@@H]1CCCN1C2=O`, the ΔTm in the test on DNA was found to be 6 °C. Besides, the IC50 in the test with HOP-62 was 1400 nM; in the test on SiHa it was 800 nM; in the test with MCF7, 1200 nM; with ZR-75-1 it was 1500 nM; with PC-3 it was 1000 nM; with COLO 205 it was less than 1000 nM. This compound came in with a 50% inhibitory concentration (IC50) in the test with A2780 of 500 nM.
